From publication PMC3966491 (Chemical biology & drug design, 2013)

What follows are compounds tested against AKT1 (PKB alpha) (Homo sapiens, UniProt P31749) (assay: AKT1 in vitro kinase assay).
Format: biochemical
Summary of the method: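 Z′-LYTE assay. Enzyme per 10 μL reaction: AKT1 0.34–7.65 ng, AKT2 1–40 ng, or AKT3 0.56–8.3 ng. Reaction contained 2 μM Ser/Thr 06 peptide, ATP at Km, 50 mM HEPES pH 7.5, 0.01% BRIJ-35, 10 mM MgCl2 and 1 mM EGTA. After 1 h, Development Reagent A (1:2048) protease cleaved non-phosphorylated peptide. Read-out was the coumarin 445 nm/fluorescein 520 nm emission ratio; curves were fitted.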

Chain of AKT1 (PKB alpha) (P31749 whole entry): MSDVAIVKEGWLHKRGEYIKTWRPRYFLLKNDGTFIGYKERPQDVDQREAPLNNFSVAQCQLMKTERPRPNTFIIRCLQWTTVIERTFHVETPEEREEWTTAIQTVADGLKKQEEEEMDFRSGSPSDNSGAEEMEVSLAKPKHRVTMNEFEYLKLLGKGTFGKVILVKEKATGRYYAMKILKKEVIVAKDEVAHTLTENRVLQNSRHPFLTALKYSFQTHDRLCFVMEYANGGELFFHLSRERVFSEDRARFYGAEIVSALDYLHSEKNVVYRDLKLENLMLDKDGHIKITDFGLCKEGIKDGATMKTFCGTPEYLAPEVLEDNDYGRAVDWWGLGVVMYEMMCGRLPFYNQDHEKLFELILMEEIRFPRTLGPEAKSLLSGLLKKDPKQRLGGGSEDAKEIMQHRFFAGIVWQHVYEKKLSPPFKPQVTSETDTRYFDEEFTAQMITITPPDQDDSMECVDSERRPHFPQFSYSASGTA

Structure (SMILES) | AKT1 in vitro inhibition (in words) | IC50 [µM]
Cc1ccc(-c2c(C(=O)/C=C/c3nc4cc(F)c(F)cc4[nH]3)c(=O)[nH]c3ccc(Cl)cc23)cc1 [compound 50, (E)-6-chloro-3-(3-(5,6-difluoro-1H-benzo[d]imidazol-2-yl)acryloyl)-4-(p-tolyl)quinolin-2(1H)-one] | – | > 50
COc1ccc(-c2c(C(=O)/C=C/c3nc4cc(F)c(F)cc4[nH]3)c(=O)[nH]c3ccc(Cl)cc23)cc1 [compound 52, (E)-6-chloro-3-(3-(5,6-difluoro-1H-benzo[d]imidazol-2-yl)acryloyl)-4-(4-methoxyphenyl)quinolin-2(1H)-one] | – | > 50
CCOc1ccc(-c2c(C(=O)/C=C/c3nc4cc(F)c(F)cc4[nH]3)c(=O)[nH]c3ccc(Cl)cc23)cc1 [compound 53, (E)-6-chloro-3-(3-(5,6-difluoro-1H-benzo[d]imidazol-2-yl)acryloyl)-4-(4-ethoxyphenyl)quinolin-2(1H)-one] | – | > 50

The remaining lines, values ahead:

AKT1 in vitro inhibition (in words) | IC50 [µM] | Structure (SMILES)
inactive | > 100 | Cn1c(/C=C/C(=O)c2c(-c3ccccc3)c3cc(Cl)ccc3[nH]c2=O)nc2ccccc21 [compound 39, (E)-6-chloro-3-(3-(1-methyl-1H-benzo[d]imidazol-2-yl)acryloyl)-4-phenylquinolin-2(1H)-one]
– | 14 | O=C(/C=C/c1nc2cc(Br)ccc2[nH]1)c1c(-c2ccccc2)c2cc(Cl)ccc2[nH]c1=O [compound 41, (E)-3-(3-(5-bromo-1H-benzo[d]imidazol-2-yl)acryloyl)-6-chloro-4-phenylquinolin-2(1H)-one]
– | 5.2 | O=C(/C=C/c1nc2ccccc2[nH]1)c1c(-c2ccccc2)c2ccccc2[nH]c1=O [compound 43, (E)-3-(3-(1H-benzo[d]imidazol-2-yl)acryloyl)-4-phenylquinolin-2(1H)-one]
– | 17.2 | Cn1c(=O)c(C(=O)/C=C/c2nc3cc(F)ccc3[nH]2)c(-c2ccccc2)c2cc(Cl)ccc21 [compound 46, (E)-6-chloro-3-(3-(5-fluoro-1H-benzo[d]imidazol-2-yl)acryloyl)-1-methyl-4-phenylquinolin-2(1H)-one]
– | > 50 | O=C(/C=C/c1nc2cc(F)c(F)cc2[nH]1)c1c(-c2ccc(Cl)cc2)c2cc(Cl)ccc2[nH]c1=O [compound 51, (E)-6-chloro-4-(4-chlorophenyl)-3-(3-(5,6-difluoro-1H-benzo[d]imidazol-2-yl)acryloyl)quinolin-2(1H)-one]
